Results from ChEMBL document CHEMBL1122025, “Catechol O-methyltransferase. 11. Inactivation by 5-hydroxy-3-mercapto-4-methoxybenzoic acid” (1982).

Key:
Rattus norvegicus [1] = species on record: Rattus norvegicus; test: Effect of dialysis on inhibitory potency when COMT is pre-incubated in the absence of dithiothreitol (DTT) (after dialysis (-DTT)); type: functional
[2] = biological target: T1, Catechol O-methyltransferase (Rattus norvegicus) (UniProt P22734); test: Inhibition constant against Catechol O-methyltransferase from rat liver in the presence of 4 mM of dithiothreitol (DTT)
T1 sequence (whole entry): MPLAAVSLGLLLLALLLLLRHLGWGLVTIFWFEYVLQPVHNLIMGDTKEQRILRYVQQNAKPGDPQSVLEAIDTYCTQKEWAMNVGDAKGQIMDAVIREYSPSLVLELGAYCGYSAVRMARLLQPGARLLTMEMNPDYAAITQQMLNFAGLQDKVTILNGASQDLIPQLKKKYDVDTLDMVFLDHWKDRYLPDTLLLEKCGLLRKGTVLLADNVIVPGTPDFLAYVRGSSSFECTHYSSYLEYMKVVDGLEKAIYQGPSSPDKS

Rattus norvegicus [3] = species on record: Rattus norvegicus; test: Effect of dialysis on inhibitory potency when COMT is pre-incubated with dithiothreitol (DTT) (before dialysis); type: functional
Outline: (§1)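 Rat liver COMT (male Sprague-Dawley, partially purified, DTT-reactivated before use) preincubated 30 min at 37 °C in 0.2 M phosphate buffer pH 7.6 with 1 mM inhibitor, with or without 8.0 mM DTT. Activity was then assayed directly or after dialysis against 0.2 M phosphate pH 7.6 containing 8.0 mM DTT. Result expressed as % activity remaining.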

[4] = biological target: T1, Catechol O-methyltransferase (Rattus norvegicus); test: Inhibition of Catechol O-methyltransferase from rat liver at time zero with […] of the enzyme after pre-incubation for 30 min (in presence of DTT)
[5] = biological target: T1, Catechol O-methyltransferase (Rattus norvegicus); test: Inhibition constant against Catechol O-methyltransferase from rat liver in the absence of dithiothreitol (DTT)
Rattus norvegicus [6] = species on record: Rattus norvegicus; test: Effect of dialysis on inhibitory potency when COMT is pre-incubated with dithiothreitol (+DTT) (after dialysis); type: functional; outline: as §1
[7] = biological target: T1, Catechol O-methyltransferase (Rattus norvegicus); test: Inhibition of Catechol O-methyltransferase from rat liver at time zero with no further inactivation of the enzyme after pre-incubation for 30 min (in absence of DTT)
Rattus norvegicus [8] = species on record: Rattus norvegicus; test: Effect of dialysis on inhibitory potency when COMT is pre-incubated in the absence of dithiothreitol (DTT) (after dialysis(+DTT))
Rattus norvegicus [9] = species on record: Rattus norvegicus; test: Effect of dialysis on inhibitory potency when COMT is pre-incubated in the absence of dithiothreitol (DTT) (before dialysis); type: functional; outline: as §1

COc1c(O)cc(C(=O)O)cc1S
Activity remaining (Rattus norvegicus [1]): 1% | Kii [2]: 743 µM | Kis [2]: 1140 µM | Activity remaining (Rattus norvegicus [3]): 70% | inhibition [4]: 39% | Kii [5]: 30.2 µM | Kis [5]: 59.9 µM | Activity remaining (Rattus norvegicus [6]): 87% | inhibition [7]: 91% | Activity remaining (Rattus norvegicus [8]): 76% | Activity remaining (Rattus norvegicus [9]): 7%
